The results in this text go back to ChEMBL document CHEMBL3865795, “Design, synthesis and biological evaluation of N-((1-benzyl-1H-1,2,3-triazol-4-yl)methyl)-1,3-diphenyl-1H-pyrazole-4-carboxamides as CDK1/Cdc2 inhibitors” (2016).

The source made the active and inactive calls. The calls are words filed in the database; no cut-off is given here.

Assay [1] is described as follows: Antiproliferative activity against human HeLa cells after 48 hrs by SRB assay. In kind it is functional. In outline: (§1)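 SRB assay in ATCC-sourced cells grown in DMEM with 10% FBS and penicillin/streptomycin at 37 °C, 5% CO2. Cells were plated at densities set by doubling time and incubated 24 h before dosing. Compounds (DMSO 10 mM stock diluted in medium) were tested at 0.01, 0.1, 1, 10 and 100 µM with 48 h continuous exposure. Cells were fixed in cold 10% TCA and stained with 0.057% SRB; OD was read at 510 nm. GI50 was derived from time-zero, control and test absorbances and reported as the mean of three independent experiments.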
A general note: In SRB staining, fixed cells bind dye roughly in proportion to their protein.

Assay [2] is described as follows: Antiproliferative activity against human MIAPaCa2 cells after 48 hrs by SRB assay. It counts as functional. The settings on record: MIA PaCa-2, 48 h. In outline:
as §1

Assay [3] can be described thus: Antiproliferative activity against human MCF7 cells after 48 hrs by SRB assay. In kind it is functional. The following applies: MCF7, 48 h. In outline: as §1
The subject of assay [4] is MCF7. Description: Induction of apoptosis in human MCF7 cells assessed as viable cells at 100 nM after 48 hrs by Annexin V FITC/propidium iodide-based FACS analysis (reference value: 93.1 %). In kind it is functional. The following applies: MCF7, 48 h, read-out: Activity. For orientation: A flow cytometer gives signals particle by particle.
Assay [5] in a line: Cell cycle arrest in human MCF7 cells assessed as reduction in DNA content at G0/G1 phase at 50 to 100 nM after 48 hrs by propidium iodide-staining based FACS analysis. In kind it is functional. In outline:
(§2)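 MCF-7 cells were incubated 48 h with compound at 50 or 100 nM; nocodazole 100 nM was the reference. Untreated and treated cells were harvested, washed in PBS, fixed in ice-cold 70% ethanol, stained with propidium iodide and analysed by flow cytometry for cell-cycle phase distribution.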

Assay [6] relates to MCF7. Description: Induction of apoptosis in human MCF7 cells assessed as early apoptotic cells at 50 nM after 48 hrs by Annexin V FITC/propidium iodide-based FACS analysis (reference value: 2.4 %). It counts as functional.
Assay [7] has as its system MCF7. Description: Induction of apoptosis in human MCF7 cells assessed as intracellular ROS generation at 100 nM after 48 hrs by carboxy-DCFDA staining based fluorescence microscopic analysis. In kind it is functional, cell-based. In outline: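 MCF-7 cells were plated at 1×10^5 cells/mL, adhered overnight and treated at 50 or 100 nM. Methods and legend state 24 h treatment; the results text states 48 h. Cells were PBS-washed, fixed in 4% paraformaldehyde and exposed to carboxy-DCFDA for 30 min in the dark at room temperature. DCF fluorescence was assessed by fluorescence microscopy.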

A short description of assay [8]: Cell cycle arrest in human MCF7 cells assessed as accumulation at G2/M phase after 48 hrs by propidium iodide-staining based FACS analysis. It counts as functional. In outline: as §2
In assay [9] the test system is MCF7. Description: Induction of apoptosis in human MCF7 cells assessed as late apoptotic cells at 100 nM after 48 hrs by Annexin V FITC/propidium iodide-based FACS analysis (reference value: 4.2 %). In kind it is functional.
The test system of assay [10] is MCF7. Description: Induction of apoptosis in human MCF7 cells assessed as chromatin condensation at 50 to 100 nM after 48 hrs by Hoechst 33242-staining based fluorescence microscopic analysis. In kind it is functional, cell-based. In outline: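 MCF-7 cells were seeded at 1×10^5 cells/mL, exposed to compound at 50 or 100 nM, with DMSO vehicle as control. They were fixed in 4% paraformaldehyde for 10 min at 4 °C and stained with Hoechst 33242 (2 µg/mL) for 10 min at room temperature. Nuclear morphology was imaged by fluorescence microscopy in random fields.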

For assay [11], the system named is MCF7. Nature of the assay: Induction of apoptosis in human MCF7 cells assessed as early apoptotic cells at 100 nM after 48 hrs by Annexin V FITC/propidium iodide-based FACS analysis (reference value: 2.4 %). It counts as functional.
The subject of assay [12] is MCF7. Description: Induction of apoptosis in human MCF7 cells assessed as late apoptotic cells at 50 nM after 48 hrs by Annexin V FITC/propidium iodide-based FACS analysis (reference value: 4.2 %). In kind it is functional.
The subject of assay [13] is MCF7. Description: Induction of apoptosis in human MCF7 cells assessed as reduction in mitochondrial membrane potential at 50 to 100 nM after 48 hrs by rhodamine 123-staining based fluorescence microscopic analysis. In kind it is functional, cell-based. In outline:
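MCF-7 cells were plated at 1×10^5 cells/mL and allowed to adhere overnight, then treated at 50 or 100 nM. After PBS washes they were loaded with rhodamine 123 (5 µg/ml) for 30 min in the dark at 37 °C. Loss of green fluorescence was assessed by fluorescence microscopy.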

In assay [14] the test system is MCF7. Description: Induction of apoptosis in human MCF7 cells after 48 hrs by Annexin V FITC/propidium iodide-based FACS analysis. It counts as functional, cell-based.
The subject of assay [15] is MCF7. Description: Induction of apoptosis in human MCF7 cells assessed as viable cells at 50 nM after 48 hrs by Annexin V FITC/propidium iodide-based FACS analysis (reference value: 93.1 %). In kind it is functional. The settings on record: MCF7, 48 h, read-out: Activity.
Assay [16] deals with MCF7. Nature of the assay: Induction of apoptosis in human MCF7 cells assessed as necrotic cells at 100 nM after 48 hrs by Annexin V FITC/propidium iodide-based FACS analysis (reference value: 0.4 %). In kind it is functional.
In assay [17] the test system is MCF7. Description: Induction of apoptosis in human MCF7 cells assessed as necrotic cells at 50 nM after 48 hrs by Annexin V FITC/propidium iodide-based FACS analysis (reference value: 0.4 %). In kind it is functional.
The nature of assay [18]: Downregulation of CDK1 in human MCF7 cells at 50 to 100 nM after 48 hrs by Western blot analysis. It counts as functional, cell-based. In outline: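 MCF-7 cells were treated 48 h at 50 or 100 nM and lysed in RIPA buffer. Lysate (50 µg per lane) was resolved on 10% SDS-PAGE and transferred to PVDF. Membranes were BSA-blocked, probed with primary antibody for 24 h and detected by chemiluminescence, with β-actin as loading control.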
A general note: A western blot detects proteins with antibodies after separation by electrophoresis.

Usually GI50 stands for the concentration that inhibits growth by half.

Take `COc1ccc(-c2nn(-c3ccccc3)cc2C(=O)NCc2cn(Cc3ccc(F)cc3)nn2)cc1`: the GI50 in assay [1] amounted to 500 nM; in [2], 24100 nM; in assay [3] it was 460 nM.
For `COc1ccc(Cn2cc(CNC(=O)c3cn(-c4ccccc4)nc3-c3ccc(OC)cc3)nn2)cc1`, in that order: 450 nM, 2500 nM and 22900 nM.
For `COc1ccc(-c2nn(-c3ccccc3)cc2C(=O)NCc2cn(Cc3ccc(C(F)(F)F)cc3)nn2)cc1`, in that order: 6200 nM, > 100000 nM and > 100000 nM.
On to `O=C(NCc1cn(Cc2ccc(F)cc2)nn1)c1cn(-c2ccccc2)nc1-c1ccccc1`, for which the concentration for 50% growth inhibition (GI50) in [1] is 1600 nM; in assay [2], 9600 nM; in assay [3], 7000 nM.
For `COc1ccc(Cn2cc(CNC(=O)c3cn(-c4ccccc4)nc3-c3ccccc3)nn2)cc1`, in that order: 6900 nM, 10200 nM and > 100000 nM.
For `COc1ccc(Cn2cc(CNC(=O)c3cn(-c4ccccc4)nc3-c3ccc(Cl)cc3)nn2)cc1` the same measures were 1400 nM, 290 nM and 8000 nM.
For `O=C(NCc1cn(Cc2ccc(F)cc2)nn1)c1cn(-c2ccccc2)nc1-c1ccc(Cl)cc1` the same measures were 2800 nM, 1990 nM and 570 nM.
`COc1ccc(Cn2cc(CNC(=O)c3cn(-c4ccccc4)nc3-c3ccc(F)cc3)nn2)cc1`: the values for the GI50 in assay [1], in [2] and in assay [3] were 870 nM, 3700 nM and 650 nM, respectively.
For `COc1ccc(Cn2cc(CNC(=O)c3cn(-c4ccccc4)nc3-c3ccccc3)nn2)cc1OC` the same measures were 10800 nM, 8200 nM and 12600 nM.
For `O=C(NCc1cn(Cc2ccc(C(F)(F)F)cc2)nn1)c1cn(-c2ccccc2)nc1-c1ccc(F)cc1` the same measures were 250 nM, 760 nM and 810 nM.
For `O=C(NCc1cn(Cc2ccc(Cl)cc2)nn1)c1cn(-c2ccccc2)nc1-c1ccc(Cl)cc1`, in that order: 470 nM, 410 nM and 28800 nM.
For `COc1cc(Cn2cc(CNC(=O)c3cn(-c4ccccc4)nc3-c3ccc(F)cc3)nn2)cc(OC)c1`, the GI50 in assay [1] was found to be 360 nM; in assay [2], 190 nM; in [3], 2500 nM.
For `O=C(NCc1cn(Cc2ccc(Cl)cc2)nn1)c1cn(-c2ccccc2)nc1-c1ccccc1`, in that order: 600 nM, 8700 nM and > 100000 nM.
For the compound `COc1ccc(Cn2cc(CNC(=O)c3cn(-c4ccccc4)nc3-c3ccc(F)cc3)nn2)cc1OC`, the GI50 is 200 nM in [1], > 100000 nM in [2] and > 100000 nM in assay [3].
`COc1ccc(-c2nn(-c3ccccc3)cc2C(=O)NCc2cn(Cc3ccc(OC)c(OC)c3)nn2)cc1`: the figures for the GI50 in assay [1], in assay [2] and in assay [3] were 800 nM, 16300 nM and > 100000 nM, respectively.
For `O=C(NCc1cn(Cc2ccc(C(F)(F)F)cc2)nn1)c1cn(-c2ccccc2)nc1-c1ccc(Cl)cc1` the same measures were 1900 nM, 1100 nM and 4900 nM.
As to `COc1cc(Cn2cc(CNC(=O)c3cn(-c4ccccc4)nc3-c3ccc(Cl)cc3)nn2)cc(OC)c1`, the viability at 0.1 µM in the assay with MCF7 [4] was 61.4%. The result (in assay [5]; with MCF7 [7]; in the assay on MCF7 [10]; with MCF7 [13]; in assay [18]) was Active. For the same compound, the Activity in the assay with MCF7 [6] is 5.6%; in assay [8] it was “Dose-dependent effect”; with MCF7 [9], 28.6%; with MCF7 [11], 7.8%; with MCF7 [12] it was 10.2%; in the assay with MCF7 [14], “Dose-dependent effect”. Also, the Activity came out at 2.2% in the assay on MCF7 [16] and 0.9% in the assay on MCF7 [17]. Moreover, the results for the GI50 in assay [1], in assay [2] and in [3] were 730 nM, 340 nM and 150 nM, respectively. The viability at 0.05 µM in the assay on MCF7 [15] is 83.2%.
For `COc1cc(Cn2cc(CNC(=O)c3cn(-c4ccccc4)nc3-c3ccccc3)nn2)cc(OC)c1OC`, the GI50 is > 100000 nM in assay [1], 1000 nM in [2] and > 100000 nM in assay [3].
As to `COc1cc(Cn2cc(CNC(=O)c3cn(-c4ccccc4)nc3-c3ccc(F)cc3)nn2)cc(OC)c1OC`, the GI50 is 2100 nM in assay [1], 5200 nM in assay [2] and 4300 nM in assay [3].
Take `COc1ccc(Cn2cc(CNC(=O)c3cn(-c4ccccc4)nc3-c3ccc(Cl)cc3)nn2)cc1OC`: the GI50 in assay [1] is 200 nM; in assay [2] it was 9400 nM; in assay [3] it was > 100000 nM.
For `O=C(NCc1cn(Cc2ccc(F)cc2)nn1)c1cn(-c2ccccc2)nc1-c1ccc(F)cc1` the same measures were 1200 nM, 14300 nM and 55300 nM.
For `COc1ccc(-c2nn(-c3ccccc3)cc2C(=O)NCc2cn(Cc3cc(OC)cc(OC)c3)nn2)cc1`, in that order: 12400 nM, 5800 nM and 700 nM.
For `O=C(NCc1cn(Cc2ccc(C(F)(F)F)cc2)nn1)c1cn(-c2ccccc2)nc1-c1ccccc1`, in that order: 1600 nM, 17700 nM and 840 nM.
For the compound `COc1cc(Cn2cc(CNC(=O)c3cn(-c4ccccc4)nc3-c3ccc(Cl)cc3)nn2)cc(OC)c1OC`, the GI50 turned out to be 100 nM in assay [1], 3500 nM in assay [2] and 2500 nM in assay [3].
For `COc1cc(Cn2cc(CNC(=O)c3cn(-c4ccccc4)nc3-c3ccccc3)nn2)cc(OC)c1`, the GI50 in assay [1] was found to be 12200 nM; in assay [2] it was 190 nM; in assay [3], 2400 nM.
For the compound `COC(=O)Nc1nc2cc(C(=O)c3cccs3)ccc2[nH]1` [NOCODAZOLE], the viability at 0.1 µM in the assay on MCF7 [4] came out at 70.5%. The Activity was 20.3% in the assay with MCF7 [9], 7.6% in the assay with MCF7 [11], “Dose-dependent effect” in the assay with MCF7 [14] and 1.6% with MCF7 [16]. For the same compound, the GI50 in assay [1] is 810 nM; in assay [2], 950 nM; in assay [3], 940 nM.
As to `COc1ccc(-c2nn(-c3ccccc3)cc2C(=O)NCc2cn(Cc3cc(OC)c(OC)c(OC)c3)nn2)cc1`, the results for the GI50 in assay [1], in assay [2] and in [3] were 1700 nM, 31600 nM and 7600 nM, respectively.
For `COc1ccc(-c2nn(-c3ccccc3)cc2C(=O)NCc2cn(Cc3ccc(Cl)cc3)nn2)cc1`, in that order: 6400 nM, 26300 nM and 2900 nM.
